Results from ChEMBL document CHEMBL1145922, “1,2-benzisoxazole phosphorodiamidates as novel anticancer prodrugs requiring bioreductive activation” (J Med Chem, 2003).

Assays:
Type in all cases: functional
[1] = species on record: Rattus norvegicus; test: Percent formation of compound upon incubation of 15 for 60 minutes with rat P450 reductase microsomes in hypoxic condition in presence of NADPAH
Method in brief: (§1)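 Human or rat P450 reductase microsomes at 1 mg/mL protein, substrate 0.25 mM and cofactor 0.5 mM; pCMBA 2 mM where stated. Anaerobic samples purged with nitrogen 15–20 min in septum-sealed vials. 60 min at 37 °C, stopped with ice-cold methanol. Ketone metabolite quantified by HPLC (C-18, methanol/water 50:50, UV 254 nm) as percent of equimolar substrate. Mean of two experiments.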

[2] = species on record: Rattus norvegicus; test: Tested for formation of compound upon incubation of compound 15 for 30 minutes with rat liver subcellular fractions in oxic condition in the presence of 2-hydroxypyrimidine
Method in brief: (§2)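 Phenobarbital-induced rat liver S-9 fraction (2 mL) with 5 mM cofactor (NADPH, NADH, benzaldehyde or 2-hydroxypyrimidine), substrate 2.5 mM final, added in methanol/water 50:50; aerobic, 30 min at 37 °C. Quenched with ice-cold methanol, proteins spun down, supernatant analysed by reverse-phase C-18 HPLC, UV 254 nm; ketone metabolite given as percent of equimolar substrate; three experiments.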

[3] = species on record: Rattus norvegicus; test: Tested for formation of compound upon incubation of compound 15 for 30 minutes with uninduced rat liver S-9 fractions in hypoxic condition in the absence of cofactor
Method in brief: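 Uninduced rat liver S-9 (22.5 mg/mL protein, 2 mL) with 5 mM NADPH or no cofactor, substrate 2.5 mM final; hypoxic samples nitrogen-purged 15–20 min in septum-sealed vials, else aerobic; 30 min at 37 °C. Methanol quench, centrifugation, C-18 HPLC with UV 254 nm; metabolite as percent of equimolar substrate. NADPH runs three experiments, no-cofactor runs two.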

[4] = species on record: Rattus norvegicus; test: Tested for formation of compound upon incubation of compound 15 for 30 minutes with rat liver subcellular fractions in hypoxic condition in the presence of NADPH
Method in brief: (§3)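 Phenobarbital-induced rat liver S-9, microsomal or cytosolic fraction with 5 mM cofactor (NADPH, NADH, benzaldehyde or 2-hydroxypyrimidine) or none. Substrate 2.5 mM final, added from methanol/water 50:50. Hypoxic vials purged with nitrogen 15–20 min. 30 min at 37 °C, quenched with ice-cold methanol. Ketone metabolite by HPLC at 254 nm as percent of equimolar substrate.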

[5] = species on record: Rattus norvegicus; test: Tested for formation of compound upon incubation of compound 15 for 30 minutes with rat liver microsomal fractions in oxic condition in the presence of NADPH; method in brief: as §3
[6] = species on record: Rattus norvegicus; test: Tested for formation of compound upon incubation of compound 15 for 30 minutes with rat liver subcellular fractions in hypoxic condition in the presence of NADH; method in brief: as §3
[7] = species on record: Rattus norvegicus; test: Percent inhibition of formation of compound upon incubation of 15 with phenobarbit-induced rat liver microsomal fraction in hypoxic condition in presence of SKF-525A at a concentration of 1 mM
Method in brief: (§4)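 Phenobarbital-induced rat liver microsomes; inhibitors SKF-525A (in methanol) or pCMBA (in DMF) at 0–4 mM final. pCMBA preincubated 30 min before NADPH; SKF-525A incubated 15 min with microsomes and NADPH. Hypoxic samples nitrogen-purged. Substrate 2.5 mM added, 30 min at 37 °C. Ketone metabolite by HPLC at 254 nm as percent of substrate; % inhibition relative to no inhibitor. Mean of two experiments.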

[8] = species on record: Rattus norvegicus; test: Percent inhibition of formation of compound upon incubation of 15 with phenobarbit-induced rat liver microsomal fraction in oxic condition in presence of SKF-525A at a concentration of 0 mM; method in brief: as §4
[9] = species on record: Rattus norvegicus; test: Percent formation of compound upon incubation of 15 with phenobarbit-induced rat liver microsomal fraction in oxic condition in presence of SKF-525A at a concentration of 2 mM; method in brief: as §4
[10] = species on record: Homo sapiens; test: Percent formation of compound upon incubation of 15 for 60 minutes with human P450 reductase microsomes in hypoxic condition in presence of NADPH and pCMBA at a concentration of 2 mM; method in brief: as §1
[11] = species on record: Rattus norvegicus; test: Percent formation of compound upon incubation of 15 with phenobarbit-induced rat liver microsomal fraction in hypoxic condition in presence of SKF-525A at a concentration of 0 mM; method in brief: as §4
[12] = species on record: Rattus norvegicus; test: Tested for formation of compound upon incubation of compound 15 for 30 minutes with rat liver cystolic fractions in oxic condition in the absence of cofactor; method in brief: as §3
[13] = species on record: Rattus norvegicus; test: Tested for formation of compound upon incubation of compound 15 for 30 minutes with rat liver cystolic fractions in oxic condition in the presence of NADPH; method in brief: as §3
[14] = species on record: Rattus norvegicus; test: Tested for formation of compound upon incubation of compound 15 for 30 minutes with rat liver microsomal fractions in hypoxic condition in the absence of cofactor; method in brief: as §3
[15] = species on record: Rattus norvegicus; test: Percent formation of compound upon incubation of 15 with phenobarbit-induced rat liver microsomal fraction in oxic condition in presence of pCMBA at a concentration of 1 mM; method in brief: as §4
[16] = species on record: Rattus norvegicus; test: Percent formation of compound upon incubation of 15 with phenobarbit-induced rat liver microsomal fraction in hypoxic condition in presence of pCMBA at a concentration of 4 mM; method in brief: as §4
[17] = species on record: Rattus norvegicus; test: Percent inhibition of formation of compound upon incubation of 15 with phenobarbit-induced rat liver microsomal fraction in oxic condition in presence of pCMBA at a concentration of 2 mM; method in brief: as §4
[18] = species on record: Rattus norvegicus; test: Tested for formation of compound upon incubation of compound 15 for 30 minutes with rat liver subcellular fractions in hypoxic condition in the presence of benzaldehyde; method in brief: as §3
[19] = species on record: Rattus norvegicus; test: Tested for formation of compound upon incubation of compound 15 for 30 minutes with rat liver subcellular fractions in oxic condition in the presence of NADH; method in brief: as §2
[20] = species on record: Rattus norvegicus; test: Percent inhibition of formation of compound upon incubation of 15 with phenobarbit-induced rat liver microsomal fraction in hypoxic condition in presence of pCMBA at a concentration of 4 mM; method in brief: as §4
[21] = species on record: Rattus norvegicus; test: Tested for formation of compound upon incubation of compound 15 for 30 minutes with rat liver microsomal fractions in oxic condition in the absence of cofactor; method in brief: as §3
[22] = species on record: Rattus norvegicus; test: Percent formation of compound upon incubation of 15 with phenobarbit-induced rat liver microsomal fraction in hypoxic condition in presence of pCMBA at a concentration of 2 mM; method in brief: as §4
[23] = species on record: Rattus norvegicus; test: Percent inhibition of formation of compound upon incubation of 15 with phenobarbit-induced rat liver microsomal fraction in oxic condition in presence of pCMBA at a concentration of 1 mM; method in brief: as §4
[24] = species on record: Rattus norvegicus; test: Percent inhibition of formation of compound upon incubation of 15 with phenobarbit-induced rat liver microsomal fraction in oxic condition in presence of pCMBA at a concentration of 0 mM; method in brief: as §4
[25] = species on record: Rattus norvegicus; test: Tested for formation of compound upon incubation of compound 15 for 30 minutes with rat liver subcellular fractions in hypoxic condition in the absence of cofactor; method in brief: as §3
[26] = species on record: Rattus norvegicus; test: Percent inhibition of formation of compound upon incubation of 15 with phenobarbit-induced rat liver microsomal fraction in hypoxic condition in presence of pCMBA at a concentration of 0 mM; method in brief: as §4
[27] = species on record: Homo sapiens; test: Percent formation of compound upon incubation of 15 for 60 minutes with human P450 reductase microsomes in hypoxic condition in presence of NADPH; method in brief: as §1
[28] = species on record: Rattus norvegicus; test: Tested for formation of compound upon incubation of compound 15 for 30 minutes with rat liver cystolic fractions in hypoxic condition in the absence of cofactor; method in brief: as §3
[29] = species on record: Rattus norvegicus; test: Tested for formation of compound upon incubation of compound 15 for 30 minutes with rat liver subcellular fractions in oxic condition in the presence of benzaldehyde; method in brief: as §2

CCC(=O)c1ccccc1O
Formation [1]: 1.7%
Formation [2]: 0.6%
Formation [3]: 0.9%
Formation [4]: 88.5%
Formation [5]: 73%
Formation [6]: 28.5%
inhibition [7]: 23%
inhibition [8]: 0%
Formation [9]: 38.5%
Formation [10]: 0.6%
Formation [11]: 70.8%
Formation [12]: 0.4%
Formation [13]: 0.7%
Formation [14]: 0.4%
Formation [15]: 0.5%
Formation [16]: 0.5%
inhibition [17]: 99%
Formation [18]: 2%
Formation [19]: 14.8%
inhibition [20]: 99%
Formation [21]: 0.6%
Formation [22]: 1.2%
inhibition [23]: 99%
inhibition [24]: 0%
Formation [25]: 2.2%
inhibition [26]: 0%
Formation [27]: 1.7%
Formation [28]: 1.4%
Formation [29]: 0.7%
